Reference: ChEMBL document CHEMBL4732114, “Design and structural optimization of novel 2H-benzo[h]chromene derivatives that target AcrB and reverse bacterial multidrug resistance” (Eur J Med Chem, 2021)
≈ marks a conversion by molar mass, not a printed value.

How the values were obtained:
[1] = biological target: T1, Multidrug efflux pump subunit AcrB (Escherichia coli (strain K12)) (UniProt P31224); test: Inhibition of AcrB in multidrug-resistant Escherichia coli BW25113 assessed as potentiation of levofloxacin-induced antibacterial activity by measuring levofloxacin MIC at 32 ug/ml by checkerboard titration method (reference value: 0.06 ug/ml); conditions: dose 32.0 µg/ml
T1 sequence (whole entry): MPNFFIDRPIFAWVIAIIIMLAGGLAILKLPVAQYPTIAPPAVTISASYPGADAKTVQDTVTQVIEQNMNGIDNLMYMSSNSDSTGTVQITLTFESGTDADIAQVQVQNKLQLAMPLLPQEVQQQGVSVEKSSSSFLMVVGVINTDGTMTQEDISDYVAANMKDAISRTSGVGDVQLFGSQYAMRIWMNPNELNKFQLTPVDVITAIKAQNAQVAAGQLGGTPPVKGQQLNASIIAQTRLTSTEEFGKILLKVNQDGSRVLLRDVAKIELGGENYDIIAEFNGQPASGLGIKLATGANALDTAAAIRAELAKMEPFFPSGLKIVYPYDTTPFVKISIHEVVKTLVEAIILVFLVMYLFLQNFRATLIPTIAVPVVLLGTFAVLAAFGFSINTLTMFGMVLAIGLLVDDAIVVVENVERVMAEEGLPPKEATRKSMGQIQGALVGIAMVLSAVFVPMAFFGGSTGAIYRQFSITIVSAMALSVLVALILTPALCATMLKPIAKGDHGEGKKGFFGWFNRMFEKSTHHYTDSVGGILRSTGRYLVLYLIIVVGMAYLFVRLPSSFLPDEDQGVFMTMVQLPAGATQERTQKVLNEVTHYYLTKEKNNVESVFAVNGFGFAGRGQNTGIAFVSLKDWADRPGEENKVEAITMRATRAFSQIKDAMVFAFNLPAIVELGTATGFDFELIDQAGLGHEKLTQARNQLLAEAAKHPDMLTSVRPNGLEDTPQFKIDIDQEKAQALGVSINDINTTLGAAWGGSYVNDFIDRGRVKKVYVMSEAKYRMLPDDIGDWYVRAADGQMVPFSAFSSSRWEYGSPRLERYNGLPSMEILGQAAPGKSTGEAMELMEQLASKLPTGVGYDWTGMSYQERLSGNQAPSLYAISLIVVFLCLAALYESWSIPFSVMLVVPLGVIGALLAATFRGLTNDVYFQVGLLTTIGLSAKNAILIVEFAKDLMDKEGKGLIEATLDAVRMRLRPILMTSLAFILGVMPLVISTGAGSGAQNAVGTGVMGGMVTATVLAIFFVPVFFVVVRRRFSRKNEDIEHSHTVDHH

[2] = biological target: T1, Multidrug efflux pump subunit AcrB (Escherichia coli (strain K12)); test: Inhibition of AcrB in multidrug-resistant Escherichia coli BW25113 assessed as potentiation of chloramphenicol-induced antibacterial activity by measuring chloramphenicol MIC at 8 ug/ml by checkerboard titration method (reference value: 8 ug/ml); conditions: dose 8.0 µg/ml
[3] = biological target: T1, Multidrug efflux pump subunit AcrB (Escherichia coli (strain K12)); test: Inhibition of AcrB in multidrug-resistant Escherichia coli BW25113 assessed as potentiation of erythromycin-induced antibacterial activity by measuring erythromycin MIC at 16 ug/ml by checkerboard titration method (reference value: 64 ug/ml); conditions: dose 16.0 µg/ml
[4] = biological target: T1, Multidrug efflux pump subunit AcrB (Escherichia coli (strain K12)); test: Inhibition of AcrB in multidrug-resistant Escherichia coli BW25113 assessed as potentiation of tetraphenylphosphonium-induced antibacterial activity by measuring tetraphenylphosphonium MIC at 128 ug/ml by checkerboard titration method (reference value: 1024 ug/ml); conditions: dose 128.0 µg/ml
[5] = biological target: T1, Multidrug efflux pump subunit AcrB (Escherichia coli (strain K12)); test: Inhibition of AcrB in multidrug-resistant Escherichia coli BW25113 assessed as potentiation of erythromycin-induced antibacterial activity by measuring erythromycin MIC at 64 ug/ml by checkerboard titration method (reference value: 64 ug/ml); conditions: dose 64.0 µg/ml
[6] = biological target: T1, Multidrug efflux pump subunit AcrB (Escherichia coli (strain K12)); test: Inhibition of AcrB in multidrug-resistant Escherichia coli BW25113 assessed as potentiation of levofloxacin-induced antibacterial activity by measuring levofloxacin MIC at 64 ug/ml by checkerboard titration method (reference value: 0.06 ug/ml); conditions: dose 64.0 µg/ml
Cell membrane [7] = test: Induction of inner membrane permeabilization in wild type Escherichia coli BW25113 assessed as perturbation of proton motive force at 64 ug/ml measured after 10 mins in presence of CCCP and glucose by Di0C2(3) probe based fluorescence assay; conditions: escherichia coli bw25113, 10 min, dose 64 µg/ml
How it was run: (§1)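 Cell suspensions were left untreated or exposed to 8-128 µg/mL compound for 10 min. DiOC₂(3) was then added and fluorescence followed to a plateau. Cells were re-energized with 0.5% glucose, and the rise in fluorescence was read as membrane-potential build-up. CCCP was added last to dissipate the potential.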

[8] = biological target: T1, Multidrug efflux pump subunit AcrB (Escherichia coli (strain K12)); conditions: Escherichia coli BW25113; dose 16.0 µg/ml
[9] = biological target: T1, Multidrug efflux pump subunit AcrB (Escherichia coli (strain K12)); test: Inhibition of AcrB in multidrug-resistant Escherichia coli BW25113 assessed as potentiation of chloramphenicol-induced antibacterial activity by measuring chloramphenicol MIC at 64 ug/ml by checkerboard titration method (reference value: 8 ug/ml); conditions: dose 64.0 µg/ml
[10] = biological target: T1, Multidrug efflux pump subunit AcrB (Escherichia coli (strain K12)); test: Inhibition of AcrB in multidrug-resistant Escherichia coli BW25113 assessed as potentiation of erythromycin-induced antibacterial activity by measuring erythromycin MIC at 8 ug/ml by checkerboard titration method (reference value: 64 ug/ml); conditions: dose 8.0 µg/ml
[11] = biological target: T1, Multidrug efflux pump subunit AcrB (Escherichia coli (strain K12)); test: Inhibition of AcrB in multidrug-resistant Escherichia coli BW25113 assessed as potentiation of levofloxacin-induced antibacterial activity by measuring levofloxacin MIC at 16 ug/ml by checkerboard titration method (reference value: 0.06 ug/ml); conditions: dose 16.0 µg/ml
Cell membrane [12] = test: Induction of outer membrane permeabilization in wild type Escherichia coli BW25113 assessed as increase in nitrocefin hydrolysis at 128 ug/ml in presence of CCCP by spectroscopic analysis; conditions: dose 128 µg/ml
How it was run: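 Intact E. coli were treated with 10 μM CCCP to block nitrocefin efflux, then given compound, nothing, or polymyxin B as permeabilizer control. Nitrocefin was added, and hydrolysis by periplasmic β-lactamase was followed as the rise in absorbance at 490 nm. Duplicate experiments were run on different days.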

[13] = biological target: T1, Multidrug efflux pump subunit AcrB (Escherichia coli (strain K12)); test: Inhibition of AcrB in multidrug-resistant Escherichia coli BW25113 assessed as potentiation of levofloxacin-induced antibacterial activity by measuring levofloxacin MIC at 128 ug/ml by checkerboard titration method (reference value: 0.06 ug/ml); conditions: dose 128.0 µg/ml
[14] = biological target: T1, Multidrug efflux pump subunit AcrB (Escherichia coli (strain K12)); test: Inhibition of AcrB in multidrug-resistant Escherichia coli BW25113 assessed as potentiation of tetraphenylphosphonium-induced antibacterial activity by measuring tetraphenylphosphonium MIC at 16 ug/ml by checkerboard titration method (reference value: 1024 ug/ml); conditions: dose 16.0 µg/ml
Cell membrane [15] = test: Induction of inner membrane permeabilization in wild type Escherichia coli BW25113 assessed as perturbation of proton motive force at 32 ug/ml measured after 10 mins in presence of CCCP and glucose by Di0C2(3) probe based fluorescence assay; conditions: escherichia coli bw25113, 10 min, dose 32 µg/ml; how it was run: as §1

Structure (SMILES) | MIC [1] [µg/mL] | MIC [2] [µg/mL] | MIC [3] [µg/mL] | MIC [4] [µg/mL] | MIC [5] [µg/mL] | MIC [6] [µg/mL] | Activity (Cell membrane [7]) | MIC [8] [µg/mL] | MIC [9] [µg/mL] | MIC [10] [µg/mL] | MIC [11] [µg/mL] | Activity (Cell membrane [12]) | MIC [13] [µg/mL] | MIC [14] [µg/mL] | Activity (Cell membrane [15])
CC1(C)CCc2c(-c3nnco3)cc3c(OCc4ccc(C#N)cc4)cccc3c2O1 | 0.06 | 8 | 64 | 512 | 64 | 0.06 | Not Active | 16 (≈ 38.9 µM) | 4 | 64 | 0.06 | Not Active | 0.06 | 1020 | 
Cc1ccc(COc2cccc3c4c(c(-c5nnco5)cc23)CCC(C)(C)O4)cc1 | 0.03 | 8 | 32 | 64 | 16 | 0.03 |  | 16 (≈ 40 µM) | 8 | 32 | 0.03 | Not Active | 0.01 | 512 | Not Active
CC1(C)CCc2c(C(=O)N3CCOCC3)cc3c(OCc4ccccc4)cccc3c2O1 | 0.03 | 8 | 64 | 64 | 16 | 0.03 | Not Active | 16 (≈ 37.1 µM) | 4 | 64 | 0.03 | Not Active | 0.03 | 512 | 
CC1(C)CC(=O)c2ccc(OCCNC3CCCC3)cc2O1 | 0.03 | 8 | 64 | 512 | 64 | 0.03 |  | 16 (≈ 52.7 µM) | 8 | 64 | 0.06 | Not Active | 0.03 | 512 | Not Active
CC1(C)CCc2c(-c3nnco3)cc3c(OCc4ccccc4)cccc3c2O1 | 0.06 | 8 | 64 | 128 | 32 | 0.06 |  | 16 (≈ 41.4 µM) | 4 | 64 | 0.06 | Not Active | 0.06 | 512 | Not Active
CC1(C)CC(=O)c2ccc(OCC(=O)Nc3ccc(C#N)c(C(F)(F)F)c3)cc2O1 | 0.06 | 8 | 64 |  | 64 | 0.06 | Not Active | 16 (≈ 38.2 µM) | 4 | 64 | 0.06 |  |  | 1020 | Not Active
CC1(C)CCc2c(C(=O)O)cc3c(OCc4ccccc4)cccc3c2O1 | 0.06 | 8 | 64 | 64 | 64 | 0.01 | Not Active | 16 (≈ 44.1 µM) | 4 | 64 | 0.06 | Not Active | 0.01 | 1020 | Active
CC1(C)CCc2c(C(=O)N3CCOCC3)cc3c(OCc4ccc(C(F)(F)F)cc4)cccc3c2O1 | 0.06 | 8 | 64 | 256 | 16 | 0.06 | Not Active | 16 (≈ 32 µM) | 8 | 64 | 0.06 | Not Active | 0.06 | 512 | 
